Data on 95 compounds can be found in ChEMBL document CHEMBL4513216, “Probing the Open Global Health Chemical Diversity Library for Multistage-Active Starting Points for Next-Generation Antimalarials” (ACS Infect Dis, 2020).

The nature of this data set: Toxicity liver stage against HepG2, at 10uM. It counts as cell-based. More on the design: test concentration 10 uM, cell line HepG2-A16-CD81EGFP. The conditions noted are these: human, HepG2-A16-CD81EGFP cells; read-out: INHIBITION
In short, it runs like this: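 Uninfected HepG2-A16-CD81EGFP cells, 3 × 10^3 per well, 1536-well, plated on prespotted compound at 10 μM final, parasite-free screening media added to match infected plates; puromycin 10 μM positive, DMSO 0.5% negative; run in parallel with 48 h PbLuc assay at 37 °C, 5% CO2; viability by CellTiter-Glo luminescence, normalized to controls.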
As for `CC[C@H]1CN2CC[C@H]1C[C@@H]2CNC(=O)Nc1ccccc1`, the cytotoxicity at 10 µM is -0.989%.
With `CCOC(=O)[C@@H]1[C@@H](c2ccccc2)CN2CCN(C(=O)N(C)C)C[C@H]12`, the cytotoxicity at 10 µM amounted to 14.8%.
`CC(O)CN1CC(C)(C)CN(C(=O)CCc2ccccc2)CC1=O` (stereo not given): the cytotoxicity at 10 µM was -0.321%.
With `CC(C)COC(=O)N1CC(=O)N(Cc2ccc(Cl)cc2)CC(O)C1` (stereo not given) the figure was -0.947%; with `COc1ccc2nnc(CCCC(=O)NCCc3ccncc3)n2n1`, -10%; with `CCOC(=O)c1sc(NC(=O)CN2C(=O)CCC2=O)c(C#N)c1C`, -6.93%.
With `O=S(=O)(NCC1(O)CCCC1)c1ccccc1Br` the figure was -3.87%; with `O=C(Nc1nc2c(s1)CN(S(=O)(=O)C1CC1)CC2)c1ccc(=O)[nH]c1`, -11.1%; with `N#Cc1ccc(C(=O)N2CCC(Oc3ccc(C#N)cn3)CC2)cc1`, 7.92%.
Turning to `CC(=O)N1CCC2(CC1)CN(C(=O)c1ccc3c(c1)OCO3)C2`, the cytotoxicity at 10 µM is 6.71%.
`CN(C)C(=O)CN1CCC2(CCN(S(=O)(=O)C3CC3)CC2)C1=O`: the cytotoxicity at 10 µM turned out to be 6.32%.
For `c1cncc(COCC2CNCc3nccn3C2)c1` (stereo not given) the value was 14.2%.
With `CN(C)c1ccc2c(c1)CN(C(=O)c1cnccn1)C2c1cnco1` (stereo not given) the figure was 3.55%; with `CC(C)OC[C@H]1CCC[C@]12CN(S(=O)(=O)C1CC1)CCO2`, -2.51%; with `Cc1noc(C2CCC3(CCN(C(=O)C4CCOCC4)CC3)O2)n1` (stereo not given), 7.16%.
For the compound `O=C(CCn1ccc2ccc(F)cc21)/N=c1\[nH]nc(C2CCCO2)s1` (stereo not given), the cytotoxicity at 10 µM was -0.0308%.
For `Cc1c(C)n(-c2ccccn2)c2nc3c(c(N)c12)CCCCC3`, the cytotoxicity at 10 µM was found to be 6.1%.
For `Cc1c(Br)cnn1CCC(=O)N(C)Cc1c(Cl)cnn1C` the value was -13.7%; for `CCC(CC)C(=O)N1CCCc2c(cnn2C)C1`, 6.55%; for `CN(Cc1cscn1)Cc1cc2c(cc1Br)OCO2`, -4%.
For `Cc1ccnc2c1NC(=O)CN2C(=O)CCC(F)(F)F`, the cytotoxicity at 10 µM is -15%.
In the case of `COCCOc1ccc(S(=O)(=O)Nc2cccnc2O)cc1C`, the cytotoxicity at 10 µM was 4.68%.
With `Cc1cnn(C2CCCN(C(=O)c3cc(-c4ccccc4C)n[nH]3)C2)c1` (stereo not given) the figure was -9.66%; with `O=C(NCc1ccc(N2CCSCC2)cc1)NCc1cc[nH]n1`, -0.645%; with `CCSc1cc(C(=O)N(Cc2cnn(C)c2)C(C)C)ccn1`, 4.64%.
Consider `O=C(NC1CCCN(Cc2c(F)cccc2F)C1)c1cc[nH]n1` (stereo not given), for which the cytotoxicity at 10 µM stood at 5.72%.
With `CN(CC(=O)NS(=O)(=O)c1cccs1)Cc1ccccc1` the figure was -9.71%; with `CC(C)Cc1noc(CN(C)C2CCS(=O)(=O)C2)n1` (stereo not given), 5.7%.
Consider `CN(C)c1cc2c(nn1)CCN(C(=O)c1cc3c(s1)CCOC3)C2`, for which the cytotoxicity at 10 µM came out at 2.35%.
With `O=C(c1cnc(NCC2CCCO2)c(Cl)c1)N1CCCCC1` (stereo not given) the figure was 0.139%.
For `CCNc1c(C#N)c(=O)n(C)c(=O)n1C` the value was 0.504%; for `CC1CN(c2ncnc3ccccc23)CCO1` (stereo not given), 23.6%.
For `CC(C)(C)OC(=O)Cn1nc(C2CC2)cc(C(F)(F)F)c1=O` the value was -8.96%; for `CCOc1ccccc1NC(=O)CN(C)Cc1ccccc1Cl`, -6.93%.
With `Cc1ccc(C)c(NC(=O)c2cc(S(=O)(=O)N3CCSCC3)c[nH]2)c1`, the cytotoxicity at 10 µM is -0.185%.
For `CCSc1ccc(C(=O)NCCc2nnc(-c3ccco3)[nH]2)cn1` the value was 10.7%.
Turning to `COCCCN(CCOC)C(=O)Nc1ccccc1-n1cccn1`, the cytotoxicity at 10 µM was determined as 1.51%.
With `Cc1cncc(C(=O)N2CCCCC2c2nc[nH]n2)c1` (stereo not given) the figure was -0.229%; with `Cn1c(CCNc2nccnc2C#N)nc2cc(Cl)ccc21`, -6%; with `COCC(C)(CCO)NC(=O)Nc1cccc(Br)c1C` (stereo not given), 10.5%.
For `COC1CCCN(C(=O)NCC(C)(C)SC)C1` (stereo not given) the value was 10.5%.
With `CCn1cc(CN(C)S(=O)(=O)N2CCCC2c2ccco2)cn1` (stereo not given) the figure was 9.14%.
On to `Cc1cccc(N2N=C(C(=O)NC(C)Cc3ccco3)CCC2=O)c1` (stereo not given), for which the cytotoxicity at 10 µM was -9.6%.
With `CC(C)c1nc(CNC(C(=O)N2CCOCC2)C(C)C)no1` (stereo not given) the figure was 6.43%.
Consider `NC(=O)[C@@H]1Cc2ccccc2CN1S(=O)(=O)N1CCCCCC1`, for which the cytotoxicity at 10 µM amounted to 15.6%.
As for `CC(NC(=O)Cc1ccccc1F)(C(N)=O)c1cccc(Cl)c1` (stereo not given), the cytotoxicity at 10 µM amounted to 17.6%.
For `Cc1cc(NC(=O)NCC2(O)CCCC2)ccn1` the value was -6.36%.
In the case of `Cc1nnnn1-c1cc(NCc2cc(C#N)ccc2F)ccc1F`, the cytotoxicity at 10 µM was determined as 0.685%.
On to `Cc1ccc(S(=O)(=O)N2CCN(Cc3ccncc3)CC2)c(Cl)c1`, for which the cytotoxicity at 10 µM was -0.147%.
For `COc1cccc(C(=O)N2CCN(CC(O)c3ccccc3)CC2)c1` (stereo not given) the value was -46.7%.
With `Cc1cc(C)n(C2CCCN(C(=O)Cn3ccc(=O)n(C)c3=O)C2)n1` (stereo not given) the figure was 0.437%.
For `COc1ccccc1CC(=O)NC(CC(=O)O)c1ccc(F)cc1` (stereo not given) the value was -4.24%; for `CCN1C[C@@H]2CN(C(=O)c3cccn3C)C[C@@H]2C1=O`, -96.1%; for `Cn1cc(C[C@H]2[C@H](N3CCOCC3)CCN2C(=O)c2ccoc2)cn1`, -81.5%.
On to `COCC(=O)N1CCCN(Cc2cc(O)c3ccccc3n2)CC1`, for which the cytotoxicity at 10 µM came out at 4.02%.
With `Cc1nn(C)c2nc(N3CCNC(=O)C3Cc3ccccc3)sc12` (stereo not given) the figure was -2.32%; with `CCn1c(C2CCNCC2)nn(CCn2cncn2)c1=O`, -6.26%; with `CCC(=O)N1CCN(S(=O)(=O)c2cccc(F)c2)[C@H]2CS(=O)(=O)C[C@H]21`, -52%.
As for `Cc1ccc(OC[C@@H]2CNC[C@H](C(=O)NCC3CCCO3)C2)cn1` (stereo not given in full), the cytotoxicity at 10 µM is -8.14%.
With `COCCN(C)C[C@@H]1CN(c2nc(C)cc(C)n2)C[C@@H]1CO`, the cytotoxicity at 10 µM is -10.3%.
For `Cc1nc(O)cc(CN2CCC=C(CN(C)C(=O)c3ccco3)C2)n1` the value was 8.82%; for `CN(Cc1nncn1C)C(=O)c1cc(COc2ccccc2F)[nH]n1`, 2.14%; for `Cc1cc(NC(C)c2nncn2C2CCCC2)n2nc(C)c(C)c2n1` (stereo not given), 13.7%.
Consider `Cc1nc(C(=O)N2CCCCC2c2ccc(CN(C)C)cc2)c(C)o1` (stereo not given), for which the cytotoxicity at 10 µM is -2.32%.
For `CC(C)(C)CCN1CCC(c2nnc(Cn3cccn3)n2C2CC2)CC1` the value was 8.19%; for `CN(Cc1noc2c1CCCC2)C(=O)C1Cc2ccccc2CN1C` (stereo not given), 4.74%; for `O=C1NCCN(C(=O)CN2CCOC2=O)C1c1cccc(F)c1` (stereo not given), 8.91%.
With `CCc1oc(C(=O)NCCc2cc(O)nc(C)n2)cc1CN1CCCC1` the figure was 13.1%.
With `O=C(CC1=CSC2=NCCCN12)N1CCCCC1c1cccc(F)c1` (stereo not given) the figure was -160%; with `CC1(C)CN(Cc2c[nH]c(CC3CCCC3)n2)CC[C@]1(C)O`, 2.74%.
Consider `O=c1[nH]c(-c2ccncc2)nc2c1CCN(S(=O)(=O)N1CCCC1)C2`, for which the cytotoxicity at 10 µM turned out to be 6.04%.
With `CCc1nc(CCn2ccc3nc(OC)c(C#N)cc3c2=O)no1` the figure was 3.57%.
Consider `Cc1nc(N)nc(C)c1Cc1nc(C2CC2)n[nH]1`, for which the cytotoxicity at 10 µM was -9.44%.
For the compound `CCC(NC(=O)c1nn(C)cc1C(=O)O)c1ccc(C)cc1C` (stereo not given), the cytotoxicity at 10 µM was -8.66%.
With `CCCn1cc2c(C(F)F)cc(SCC(=O)O)nc2n1` the figure was -10.9%; with `COc1ccc(-c2nonc2N)cc1`, -7.97%; with `Cc1csc(N2CCN(CC(=O)N3CCCC3)CC2C)n1` (stereo not given), -0.456%.
For `COc1ccc(NC(=O)N2CCCCCC2c2ccncc2)cn1` (stereo not given) the value was 5.55%; for `COC(=O)N1CCCN(C(=O)NCc2ccc(Cl)s2)CC1`, 1.76%.
Consider `CCn1c(C)nnc1CN(C)C1CCN(CCn2cccn2)C1` (stereo not given), for which the cytotoxicity at 10 µM is 1.49%.
For `CCc1nc(C2CCCN2Cc2nccn2Cc2ccccc2)no1` (stereo not given) the value was 0.89%.
With `COc1cccc(CN2CCC3(CCN(c4ncc(C)cn4)CC3)C2)c1` the figure was -6.5%; with `CC(C)CN1C(=O)C2(CCN(Cc3ccsc3)C2)c2ccccc21` (stereo not given), 15.7%.
With `CC(C)Nc1ncnc2c1CCN(C(=O)c1ccccc1F)CC2` the figure was -86.7%; with `CN(C)S(=O)(=O)N1C[C@H]2CCC[C@@]2(COCc2ccccn2)C1`, 0.718%; with `CCN1CCn2c(C)cnc2C12CCN(C(=O)c1ccc(Cl)cc1)CC2`, 1.22%.
Take `CN(C)Cc1cc(=O)n2c(n1)CN(C(=O)c1ccc[nH]1)CCC2`: the cytotoxicity at 10 µM is -123%.
With `CO[C@@H]1CCN(Cc2nccn2C)[C@H]1Cc1cccnc1` the figure was -71.5%; with `Cn1cc(CN2CCCC3(COCCN(c4cccnc4)C3)C2)cn1` (stereo not given), -75.6%; with `O=C(NCC1CC1)[C@@H]1CC[C@@H]2[C@@H](CCN2Cc2ccc(F)c(F)c2)O1`, 8.33%.
With `CCN1C[C@H]2[C@@H](C1)N(S(=O)(=O)c1ccccc1F)CC[C@H]2OC` the figure was -74.1%.
With `Cn1ccc(C(=O)N2C[C@@H]3CCN(c4cccnc4)C[C@@H]3C2)n1` the figure was -106%.
Consider `Cc1ccc2c(n1)N(CC1CC1)CCN(Cc1ccco1)C2`, for which the cytotoxicity at 10 µM is 2.75%.
For `Cc1ccc(N2CCN(C(=O)CN3C[C@H]4CC[C@@H]3C4)CC2=O)cc1` the value was -1.41%; for `Cc1ccc(OCc2occc2C(=O)N2C[C@@H]3C(CN(C)C)[C@@H]3C2)cc1` (stereo not given in full), -1%.
